PMC2973230 (Biochemical Journal, 2010)

Assays:
[1] = target: T1, OgOGA (Oceanicola granulosus OGA) (Oceanicola granulosus, UniProt Q2CEE3); test: Inhibition of OgOGA by OGA inhibitors, 4MU-GlcNAc substrate; format: biochemical
Summary of the method: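 OgOGA was a GST fusion expressed in E. coli and purified by affinity, anion-exchange and size-exclusion steps. Activity was measured in 25 mM Tris/HCl pH 7.5 with 0.1 mg/ml BSA and 2% DMSO at 37 °C. 4MU-GlcNAc was used at its Km for 20 min, with fluorescence read at ex 360/em 460 nm. Run in triplicate.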

[2] = target: T1, OgOGA (Oceanicola granulosus OGA); test: Enzymatic deglycosylation of glycopeptide monitored by LC-MS; format: biochemical; conditions: detected by LC-MS; 785 Da to 582 Da
Summary of the method: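 OgOGA expressed in E. coli as a GST fusion from a gene cloned from genomic DNA, then purified by affinity, anion-exchange and size-exclusion chromatography. Glycopeptide loss of GlcNAc followed by LC–MS: reversed-phase C18 HPLC with diode-array UV detection, coupled to a high-resolution TOF mass spectrometer.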

T1 sequence (Q2CEE3 whole entry, the tested form may be a part): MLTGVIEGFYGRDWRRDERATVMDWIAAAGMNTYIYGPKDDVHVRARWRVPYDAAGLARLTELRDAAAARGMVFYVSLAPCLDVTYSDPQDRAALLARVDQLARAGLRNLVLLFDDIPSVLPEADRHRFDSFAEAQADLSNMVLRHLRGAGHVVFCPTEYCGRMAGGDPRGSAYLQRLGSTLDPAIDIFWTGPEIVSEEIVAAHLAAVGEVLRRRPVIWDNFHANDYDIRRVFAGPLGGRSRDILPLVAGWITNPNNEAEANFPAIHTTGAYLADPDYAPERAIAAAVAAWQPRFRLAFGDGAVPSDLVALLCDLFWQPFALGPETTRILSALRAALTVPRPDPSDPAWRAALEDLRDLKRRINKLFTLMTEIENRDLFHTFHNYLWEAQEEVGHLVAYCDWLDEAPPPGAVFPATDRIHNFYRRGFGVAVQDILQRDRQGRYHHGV

| Compound | IC50 [1] [µM] | Deglycosylation of glycopeptide by OgOGA [2] |
| --- | --- | --- |
| CC(=O)N[C@H]1/C(=N/OC(=O)Nc2ccccc2)O[C@H](CO)[C@@H](O)[C@@H]1O [PUGNAc, O-(2-acetamido-2-deoxy-D-glucopyranosylidene)amino-N-phenylcarbamate] | 11 | – |
| Ac-VAHS(-β-O-GlcNAc)GA-NH2 | – | quantitatively deglycosylate |
